Source: ChEMBL document CHEMBL5712071, “BET bromodomain protein inhibition is a therapeutic option for medulloblastoma” (Oncotarget, 2013)
Calls of active or inactive are those of the source. No cut-off for these calls is given here.

How the values were obtained:
[1] = system: UW228; experiment: Induction of apoptosis in human UW228 cells assessed as increase in population of cells in G1 phase at 500 nM incubated for 72 hrs by ELISA; assay type: functional, cell-based
[2] = system: D283 Med; experiment: Induction of apoptosis in human D283 cells assessed as increase in population of cells in sub-G1 phase at 500 nM incubated for 72 hrs by flow cytometry; assay type: functional, cell-based
In short: (§1)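 Cells were cultured with 500 nM JQ1 or DMSO control, trypsinised and washed 3 times in PBS. DNA was stained with propidium iodide for 15 min and DNA content analysed by flow cytometry to give G1 and sub-G1 fractions.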

[3] = system: HD-MB03; experiment: Induction of apoptosis in human HD-MB03 cells assessed as increase in population of cells in sub-G1 phase at 500 nM incubated for 72 hrs by flow cytometry; assay type: functional, cell-based
In short: (§2)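 PI flow cytometry: cells seeded in triplicate, adhered 24h, then exposed to 500 nM JQ1 or DMSO control (methods give 48h culture, legend gives 72h). Harvested by trypsin, washed 3 times in PBS, stained with propidium iodide 15 min, DNA content read by flow cytometry. Sub-G1 fraction taken as apoptotic. Experiments repeated at least 3 times.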

[4] = system: HD-MB03; experiment: Antitumor activity against human HD-MB03 cells xenografted in female athymic (nu/nu) mouse assessed as reduction in tumor volume at 50 mg/kg, ip measured form days 4 to 14 days relative to untreated control; assay type: functional, organism-based; settings: time 4-14 day
In short: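 Female athymic nu/nu mice, 4 weeks old, received 2 × 10^7 HD-MB3 cells in Matrigel subcutaneously in the left flank. At 150–200 mm3 they were randomised, n=7 per group, to JQ1 50 mg/kg ip daily or vehicle for 28 days or until tumours exceeded 1000 mm3. Calipers were used, with volume = (breadth × length × height)/2. Time to 1000 mm3 was analysed by Kaplan-Meier.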

[5] = biological target: Bromodomain-containing protein 4 (Homo sapiens) (UniProt O60885); settings: HD-MB03, dose 500.0 nM, time 24.0 hrs
[6] = biological target: Bromodomain-containing protein 4 (Homo sapiens) (UniProt O60885); settings: Daoy, dose 500.0 nM, time 72.0 hrs
[7] = system: D341 cell line; experiment: Anti-proliferative activity against human D341 cells assessed as reduction in cell viability incubated for 96 hrs by MTT assay; assay type: functional, cell-based; settings: D341, 96 h
In short: (§3)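 Cells seeded in triplicate at 2 × 10^3 per well and allowed to adhere for 24h. JQ1 was given as serial dilutions in full medium, 1nM-6µM, from a 10 mM DMSO stock. Viability was read by MTT at each time point and IC50 derived from dose-response curves. Culture media were RPMI 1640/10% FCS for HD-MB3 (plus 1% NEAA), ONS-76, Daoy and UW-228, and EMEM/10% FCS for D-283 and D-341.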

[8] = system: Daoy; experiment: Anti-proliferative activity against human Daoy cells assessed as reduction in cell viability incubated for 48 hrs by MTT assay; assay type: functional, cell-based; in short: as §3
[9] = system: D283 Med; experiment: Induction of apoptosis in human D283 cells assessed as increase in population of cells in G1 phase at 500 nM incubated for 72 hrs by ELISA; assay type: functional, cell-based
[10] = biological target: Bromodomain-containing protein 4 (Homo sapiens) (UniProt O60885); settings: HD-MB03, dose 500.0 nM, time 6-24 hrs
[11] = biological target: Bromodomain-containing protein 4 (Homo sapiens) (UniProt O60885); settings: HD-MB03, dose 500.0 nM, time 72.0 hrs
[12] = system: UW228; experiment: Anti-proliferative activity against human UW228 cells assessed as reduction in cell viability incubated for 96 hrs by MTT assay; assay type: functional, cell-based; settings: UW228, 96 h; in short: as §3
[13] = system: HD-MB03; experiment: Induction of apoptosis in human HD-MB03 cells assessed as increase in population of cells in G1 phase at 500 nM incubated for 72 hrs by ELISA; assay type: functional, cell-based
[14] = biological target: Bromodomain-containing protein 4 (Homo sapiens) (UniProt O60885); settings: HD-MB03, dose 500.0 nM, time 96.0 hrs
[15] = system: Daoy; experiment: Anti-proliferative activity against human Daoy cells assessed as reduction in cell viability incubated for 72 hrs by MTT assay; assay type: functional, cell-based; in short: as §3
[16] = system: UW228; experiment: Induction of apoptosis in human UW228 cells assessed as increase in population of cells in G1 phase at 500 nM incubated for 72 hrs by flow cytometry; assay type: functional, cell-based
[17] = system: HD-MB03; experiment: Inhibition of BRD4 female athymic (nu/nu) mouse xenografted with human HD-MB03 cells as reduction in MYC mRNA expression in tumor at 50 mg/kg, ip administered at 0, 12, 24 and 36 hrs over 2-day course by RT-PCR analysis; assay type: functional, organism-based
In short: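 Same flank HD-MB3 xenografts in female nu/nu mice. Given 4 i.p. doses of JQ1 50 mg/kg (or DMSO) at 0, 12, 24 and 36h; tumours excised 4h after the last dose and snap-frozen. MYC measured by RT-PCR (mean ± S.D.) or western blot with β-actin loading control, 3 tumours per group.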

[18] = system: D341 cell line; experiment: Induction of apoptosis in human D341 cells assessed as increase in population of cells in G1 phase at 500 nM incubated for 72 hrs by flow cytometry; assay type: functional, cell-based; in short: as §1
[19] = system: ONS-76; experiment: Anti-proliferative activity against human ONS-76 cells assessed as reduction in cell viability incubated for 72 hrs by MTT assay; assay type: functional, cell-based; settings: ONS-76, 72 h; in short: as §3
[20] = system: D341 cell line; experiment: Anti-proliferative activity against human D341 cells assessed as reduction in cell viability incubated for 72 hrs by MTT assay; assay type: functional, cell-based; settings: D341, 72 h; in short: as §3
[21] = system: ONS-76; experiment: Induction of senescence in human ONS-76 cells assessed as increase in population of cells in G1 phase at 500 nM incubated for 72 hrs by fluorometric SA-beta-gal activity assay; assay type: functional, cell-based
In short: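 Senescence read as fluorometric SA-β-gal activity. Cells seeded 2 × 10^3 per well in triplicate and allowed 24h to adhere, then exposed to 500 nM JQ1 or DMSO control for 72h. Assayed per kit protocol. Experiments repeated at least 3 times.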

[22] = biological target: Bromodomain-containing protein 4 (Homo sapiens) (UniProt O60885); settings: D283 Med, dose 500.0 nM, time 24.0 hrs
[23] = system: HD-MB03; experiment: Anti-proliferative activity against human HD-MB03 cells assessed as reduction in cell viability incubated for 96 hrs by MTT assay; assay type: functional, cell-based; settings: HD-MB03, 96 h; in short: as §3
[24] = system: ONS-76; experiment: Induction of apoptosis in human ONS-76 cells assessed as increase in population of cells in G1 phase at 500 nM incubated for 72 hrs by flow cytometry; assay type: functional, cell-based
[25] = biological target: Bromodomain-containing protein 4 (Homo sapiens) (UniProt O60885); settings: D283 Med, dose 500.0 nM, time 72.0 hrs
[26] = system: UW228; experiment: Induction of apoptosis in human UW228 cells assessed as increase in population of cells in sub-G1 phase at 500 nM incubated for 72 hrs by flow cytometry; assay type: functional, cell-based; in short: as §2

Question: Cc1sc2c(c1C)C(c1ccc(Cl)cc1)=N[C@@H](CC(=O)OC(C)(C)C)c1nnc(C)n1-2 was tested. Which Activity [1] did it give?
Answer: Active

Question: And the Activity [2]?
Answer: Active

Question: And the Activity [3]?
Answer: Active

Question: And the Activity [4]?
Answer: Active

Question: What about the inhibition [5] of the same compound?
Answer: > 80%

Question: And the inhibition [6]?
Answer: Active

Question: What about the IC50 [7] of the same compound?
Answer: 0.157 µM

Question: What about the IC50 [8] of the same compound?
Answer: > 1 µM

Question: And the Activity [9]?
Answer: Active

Question: And the inhibition [10]?
Answer: Active

Question: What about the inhibition [11] of the same compound?
Answer: Active

Question: What about the IC50 [12] of the same compound?
Answer: > 1 µM

Question: And the Activity [13]?
Answer: Active

Question: And the inhibition [14]?
Answer: inactive

Question: And the IC50 [15]?
Answer: > 1 µM

Question: What about the Activity [16] of the same compound?
Answer: Active

Question: And the inhibition [17]?
Answer: Active

Question: And the Activity [18]?
Answer: Active

Question: And the IC50 [19]?
Answer: 0.087 µM

Question: What about the IC50 [20] of the same compound?
Answer: 0.244 µM

Question: And the Activity [21]?
Answer: Active

Question: What about the inhibition [22] of the same compound?
Answer: Active

Question: And the IC50 [23]?
Answer: 0.172 µM

Question: And the Activity [24]?
Answer: Active

Question: And the inhibition [25]?
Answer: Active

Question: What about the Activity [26] of the same compound?
Answer: Active
